This assay addresses 4-hydroxyphenylpyruvate dioxygenase (Sus scrofa, UniProt Q02110). As to the kind of experiment: Inhibition of pig liver 4-Hydroxyphenylpyruvate dioxygenase (4-HPPD) enzyme. The procedure, abridged:
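Spectrophotometric enol borate assay. Mixture: potassium phosphate/borate buffer (0.42 M H₃BO₃ brought to pH 6.2 with 0.17 M Na₃PO₄), 4-hydroxyphenylpyruvic acid (1.8 mM stock), reduced dichlorophenolindophenol with glutathione, and phenylpyruvate tautomerase. Equilibrated about 15 min at 308 nm, then enzyme added with varying inhibitor concentrations. Absorbance decrease at 308 nm followed for 15 min. IC50 from fit to v_i = v₀/(1+[I]/IC50).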
4-hydroxyphenylpyruvate dioxygenase, sequence (Q02110 whole entry): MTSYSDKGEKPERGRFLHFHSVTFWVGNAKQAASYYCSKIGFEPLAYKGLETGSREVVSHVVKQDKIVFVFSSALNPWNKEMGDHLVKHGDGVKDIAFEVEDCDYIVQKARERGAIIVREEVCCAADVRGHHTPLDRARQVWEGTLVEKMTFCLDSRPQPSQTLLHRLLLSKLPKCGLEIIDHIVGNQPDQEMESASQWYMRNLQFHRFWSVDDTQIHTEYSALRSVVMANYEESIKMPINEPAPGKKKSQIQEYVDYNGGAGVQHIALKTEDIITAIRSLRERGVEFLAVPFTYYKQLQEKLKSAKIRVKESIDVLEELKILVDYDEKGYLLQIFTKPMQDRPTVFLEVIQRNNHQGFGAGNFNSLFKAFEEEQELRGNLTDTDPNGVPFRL
`O=C1CCCC(=O)N1C(=O)c1ccccc1[N+](=O)[O-]` came in with a 50% inhibitory concentration (IC50) of 60 µM.

As for `O=C1CCCC(=O)C1=C(NO)c1ccccc1[N+](=O)[O-]`, the IC50 worked out at 50 µM.

Molecule `O=C1CCCC(O)=C1Cc1ccccc1[N+](=O)[O-]` registered an IC50 of 126 µM.

Molecule `O=C1CCCC(=O)C1=C(O)c1ccccc1[N+](=O)[O-]` gave an IC50 of 0.16 µM.

In turn, `O=C1CCCC/C1=C(/O)c1ccccc1[N+](=O)[O-]` had an IC50 of 0.7 µM.

Regarding `O=C1CCCC(=O)N1Cc1ccccc1[N+](=O)[O-]`, the concentration for half-maximal inhibition (IC50) was 250 µM.

In turn, `O=C1CCC=C(Cl)/C1=C(/O)c1ccccc1[N+](=O)[O-]` gave a half-maximal inhibitory concentration (IC50) of 0.53 µM.

`COC1=C(C(=O)c2ccccc2[N+](=O)[O-])C(=O)CCC1` yielded a half-maximal inhibitory concentration (IC50) of 52 µM.

Take `O=C1CCCC(Cl)=C1C(=O)c1ccccc1[N+](=O)[O-]`: the IC50 was 64 µM.

The values are drawn from ChEMBL document CHEMBL1135420, “Mode of action of 4-hydroxyphenylpyruvate dioxygenase inhibition by triketone-type inhibitors” (J Med Chem, 2002).
